Laboratory results published in ChEMBL document CHEMBL3797028, “Novel S1P1 receptor agonists - Part 4: Alkylaminomethyl substituted aryl head groups” (Eur J Med Chem, 2016).

Key:
[1] = biological target: Sphingosine 1-phosphate receptor 3 (Homo sapiens, UniProt Q99500); experiment: Agonist activity at human recombinant S1PR3 expressed in CHO cell membranes assessed as [35S]GTPgammaS binding preincubated for 30 mins followed by [35S]GTPgammaS addition measured after 1 hr by topcount analysis; format: functional
Sequence of Sphingosine 1-phosphate receptor 3 (Q99500 whole entry): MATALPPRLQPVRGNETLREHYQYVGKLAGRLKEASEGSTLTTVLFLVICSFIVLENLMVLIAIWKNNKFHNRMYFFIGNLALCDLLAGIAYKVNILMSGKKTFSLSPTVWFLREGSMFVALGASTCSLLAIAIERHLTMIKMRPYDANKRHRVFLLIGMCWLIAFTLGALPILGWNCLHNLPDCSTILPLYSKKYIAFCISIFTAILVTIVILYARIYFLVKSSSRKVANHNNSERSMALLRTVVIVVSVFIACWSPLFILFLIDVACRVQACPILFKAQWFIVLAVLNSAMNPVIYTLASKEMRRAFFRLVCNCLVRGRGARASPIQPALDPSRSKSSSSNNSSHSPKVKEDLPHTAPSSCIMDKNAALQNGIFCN
Summary of the method: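 Membranes from CHO cells expressing recombinant human S1P1 or S1P3 were used. Buffer was 20 mM Hepes pH 7.4, 100 mM NaCl, 5 mM MgCl2, 0.1% fatty-acid-free BSA, 2.5% DMSO and 50 pM 35S-GTPgammaS. GDP was […] for S1P3. Compound was preincubated 30 min at rt, then incubated 1 h at rt with 35S-GTPgammaS. Bound label was collected by filtration and counted. Specific binding was taken against 10 uM S1P. EC50 was the 50%-of-specific-binding concentration, reported as the geometric mean of at least three independent duplicate runs.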

[2] = Selectivity ratio of EC50 for human recombinant S1PR3 expressed in CHO cell membranes to EC50 for human recombinant S1PR1 expressed in CHO cell membranes; format: cell-based
Summary of the method: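 Compound and membranes are pre-incubated 30 min at rt, then incubated 1 h at rt, filtered and counted. EC50 is the concentration giving 50% of S1P-defined specific binding, as the geometric mean of ≥3 independent duplicate runs. Ratio = EC50 S1PR3/EC50 S1PR1.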

[3] = biological target: Sphingosine 1-phosphate receptor 1 (Homo sapiens, UniProt P21453); experiment: Agonist activity at human recombinant S1PR1 expressed in CHO cell membranes assessed as [35S]GTPgammaS binding preincubated for 30 mins followed by [35S]GTPgammaS addition measured after 1 hr by topcount analysis
Sequence of Sphingosine 1-phosphate receptor 1 (P21453 whole entry): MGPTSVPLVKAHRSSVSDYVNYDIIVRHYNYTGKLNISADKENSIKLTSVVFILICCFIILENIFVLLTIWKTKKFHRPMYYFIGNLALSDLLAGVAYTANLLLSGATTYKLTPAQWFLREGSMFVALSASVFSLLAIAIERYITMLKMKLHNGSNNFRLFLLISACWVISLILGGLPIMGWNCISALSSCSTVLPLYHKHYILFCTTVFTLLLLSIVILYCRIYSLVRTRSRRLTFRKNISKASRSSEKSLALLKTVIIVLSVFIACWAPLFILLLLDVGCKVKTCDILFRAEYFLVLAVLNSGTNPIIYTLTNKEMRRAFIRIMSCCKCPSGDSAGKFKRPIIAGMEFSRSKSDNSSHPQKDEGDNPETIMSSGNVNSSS

In the case of CCc1cc(-c2noc(-c3cc(C)nc(CN4CCCC4)c3)n2)cc(C)c1OC[C@@H](O)CNC(=O)CO, the EC50 [1] is reported as greater than 10 µM, the Ratio EC50 [2] is reported as greater than 105 and the EC50 [3] is reported as 0.095 µM.
Work on CCCN(C)Cc1sc(-c2nc(-c3cc(C)c(OC[C@@H](O)CNC(=O)CO)c(CC)c3)no2)cc1CC yielded an EC50 [1] of 0.02 µM, a Ratio EC50 [2] of 40 and an EC50 [3] of 0.0005 µM.
CCNCc1ccc(-c2nc(-c3cc(C)c(OC[C@@H](O)CNC(=O)CO)c(CC)c3)no2)s1 gave an EC50 [1] greater than 10 µM, a Ratio EC50 [2] greater than 34 and an EC50 [3] of 0.293 µM.
For CCc1cc(-c2noc(-c3cc(C)c(CN(C)C)c(C)c3)n2)cc(C)c1OC[C@@H](O)CNC(=O)CO, the EC50 [1] was 5.5 µM, the Ratio EC50 [2] was greater than 80 and the EC50 [3] was 0.069 µM.
CCc1cc(-c2noc(-c3cc(C)cc(CNCC(C)C)c3)n2)cc(C)c1OC[C@@H](O)CNC(=O)CO gave an EC50 [1] of 2.1 µM, a Ratio EC50 [2] of 140 and an EC50 [3] of 0.015 µM.
CCc1cc(-c2noc(-c3cc(CN(C)CC(C)C)ccc3C)n2)cc(C)c1OC[C@@H](O)CNC(=O)CO gave an EC50 [1] greater than 10 µM, a Ratio EC50 [2] greater than 20 and an EC50 [3] of 0.49 µM.
Compound CCc1cc(-c2noc(-c3ccc(C)c(CNCC(C)C)c3)n2)cc(C)c1OC[C@@H](O)CNC(=O)CO has an EC50 [1] greater than 10 µM, a Ratio EC50 [2] greater than 4 and an EC50 [3] of 2.35 µM.
CCc1cc(-c2noc(-c3ccc(CN(C)C)cc3C)n2)cc(C)c1OC[C@@H](O)CNC(=O)CO showed an EC50 [1] greater than 10 µM, a Ratio EC50 [2] greater than 43 and an EC50 [3] of 0.23 µM.
Work on CCc1cc(-c2noc(-c3ccc(CNC)s3)n2)cc(C)c1OC[C@@H](O)CNC(=O)CO yielded an EC50 [1] greater than 10 µM, a Ratio EC50 [2] greater than 53 and an EC50 [3] of 0.189 µM.
CCc1cc(-c2noc(-c3cc(C)c(C=O)s3)n2)cc(C)c1OC[C@@H](O)CNC(=O)CO showed an EC50 [1] greater than 10 µM and an EC50 [3] of 0.026 µM.
Compound CCCCN(C)Cc1sc(-c2nc(-c3cc(C)c(OC[C@@H](O)CNC(=O)CO)c(CC)c3)no2)cc1C has an EC50 [1] of 0.12 µM, a Ratio EC50 [2] of 171 and an EC50 [3] of 0.0007 µM.
CCc1cc(-c2noc(-c3cc(C)c(CN(C)CCO)s3)n2)cc(C)c1OC[C@@H](O)CNC(=O)CO gave an EC50 [1] of 1.7 µM, a Ratio EC50 [2] of 607 and an EC50 [3] of 0.0028 µM.
In the case of CCc1cc(-c2noc(-c3ccc(CN4CCCC4)c(C)c3)n2)cc(C)c1OC[C@@H](O)CNC(=O)CO, the EC50 [1] is reported as 3.1 µM, the Ratio EC50 [2] is reported as 62 and the EC50 [3] is reported as 0.05 µM.
CCc1cc(-c2nnc(-c3cc(C)nc(N(CC)CC)c3)o2)cc(C)c1OC[C@@H](O)CNC(=O)CO showed an EC50 [3] of 0.0079 µM.
For CCc1cc(-c2nc(-c3cc(C)c(OC[C@@H](O)CNC(=O)CO)c(CC)c3)no2)sc1CN(C)C, the EC50 [1] was 0.045 µM, the Ratio EC50 [2] was 150 and the EC50 [3] was 0.0003 µM.
With CCc1cc(-c2noc(-c3ccc(CNC)cc3)n2)cc(C)c1OC[C@@H](O)CNC(=O)CO the EC50 [1] was greater than 10 µM, the Ratio EC50 [2] was greater than 4.8 and the EC50 [3] was 2.09 µM.
For CCc1cc(-c2nc(-c3cc(C)c(OC[C@@H](O)CNC(=O)CO)c(CC)c3)no2)ccc1CN(C)CC, the EC50 [1] was 0.1 µM, the Ratio EC50 [2] was 100 and the EC50 [3] was 0.001 µM.
Work on CCCc1cc(CN(C)CC(C)C)cc(-c2nc(-c3cc(C)c(OC[C@@H](O)CNC(=O)CO)c(CC)c3)no2)c1 yielded an EC50 [1] of 0.0035 µM, a Ratio EC50 [2] of less than 2 and an EC50 [3] of 0.0028 µM.
Work on CCc1cc(-c2noc(-c3ccc(CN(C)C)s3)n2)cc(C)c1OC[C@@H](O)CNC(=O)CO yielded an EC50 [1] greater than 10 µM, a Ratio EC50 [2] greater than 1850 and an EC50 [3] of 0.0054 µM.
Compound CCCNCc1cccc(-c2nc(-c3cc(C)c(OC[C@@H](O)CNC(=O)CO)c(CC)c3)no2)c1 has an EC50 [1] greater than 10 µM, a Ratio EC50 [2] greater than 33 and an EC50 [3] of 0.305 µM.
CCCN(C)Cc1cc(-c2nc(-c3cc(C)c(OC[C@@H](O)CNC(=O)CO)c(CC)c3)no2)cc(C)n1 showed an EC50 [1] of 0.87 µM, a Ratio EC50 [2] of 102 and an EC50 [3] of 0.0085 µM.
Work on CCc1cc(-c2noc(-c3ccc(CN(CC)CC)c(C)c3)n2)cc(C)c1OC[C@@H](O)CNC(=O)CO yielded an EC50 [1] of 0.56 µM, a Ratio EC50 [2] of 56 and an EC50 [3] of 0.01 µM.
CCc1cc(-c2noc(-c3ccc(C)c(CN(C)C)c3)n2)cc(C)c1OC[C@@H](O)CNC(=O)CO gave an EC50 [1] greater than 10 µM, a Ratio EC50 [2] greater than 26 and an EC50 [3] of 0.385 µM.
CCc1cc(-c2noc(-c3sc(CN(C)C)c(C)c3C)n2)cc(C)c1OC[C@@H](O)CNC(=O)CO gave an EC50 [1] of 4.4 µM, a Ratio EC50 [2] of 687 and an EC50 [3] of 0.0064 µM.
Compound CCc1cc(-c2noc(-c3ccc(CN(C)CC)c(C)c3)n2)cc(C)c1OC[C@@H](O)CNC(=O)CO has an EC50 [1] of 0.91 µM, a Ratio EC50 [2] of 65 and an EC50 [3] of 0.014 µM.
In the case of CCc1cc(-c2nc(-c3cc(C)c(CCC(=O)NCCO)c(CC)c3)no2)cnc1N(C)C(C)C, the EC50 [3] is reported as 0.0051 µM.
